Compound activity from PubChem BioAssay.
A selection: hits, their analogues and other compounds. The true share with any hit is near 2.3%.
TRPC6 inhibitor: mouse TRPC6 channel inhibitors, primary screen, cell-based, HEK293, membrane potential dye | AID 2553, 2010 | Short transient receptor potential channel 6 (Mus musculus), Q61143 | B-score at 10 µM | ACh-evoked depolarization; active compounds read low | actives 1.1% (n = 310,000);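 active = B-score under library mean minus 3 SD, initial fluorescence not abnormally high, positive integrated signal ratio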;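 note: B-score derived from integrated fluorescence ratio over the kinetic read; more negative B-score means stronger inhibition of depolarization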
TRPC4 PAM: positive allosteric modulators of TRPC4, primary screen, cell-based, mouse TRPC4beta, HEK293 mu-opioid, Fluo-4 calcium; Short transient receptor potential channel 4 (Mus musculus), Q9QUQ5; DAMGO EC20, Fluo-4 Ca2+ flux; active compounds read high; B-score at 10 µM; actives 0.42% (n = 310,000);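 active = B-score of calcium response area above 5 SD of library B-scores, with initial fluorescence ratio within 5 SD of library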;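 note: B-score of integrated fluorescence ratio over time as area under calcium response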
Target sequence (Q9QUQ5 whole entry, looked up): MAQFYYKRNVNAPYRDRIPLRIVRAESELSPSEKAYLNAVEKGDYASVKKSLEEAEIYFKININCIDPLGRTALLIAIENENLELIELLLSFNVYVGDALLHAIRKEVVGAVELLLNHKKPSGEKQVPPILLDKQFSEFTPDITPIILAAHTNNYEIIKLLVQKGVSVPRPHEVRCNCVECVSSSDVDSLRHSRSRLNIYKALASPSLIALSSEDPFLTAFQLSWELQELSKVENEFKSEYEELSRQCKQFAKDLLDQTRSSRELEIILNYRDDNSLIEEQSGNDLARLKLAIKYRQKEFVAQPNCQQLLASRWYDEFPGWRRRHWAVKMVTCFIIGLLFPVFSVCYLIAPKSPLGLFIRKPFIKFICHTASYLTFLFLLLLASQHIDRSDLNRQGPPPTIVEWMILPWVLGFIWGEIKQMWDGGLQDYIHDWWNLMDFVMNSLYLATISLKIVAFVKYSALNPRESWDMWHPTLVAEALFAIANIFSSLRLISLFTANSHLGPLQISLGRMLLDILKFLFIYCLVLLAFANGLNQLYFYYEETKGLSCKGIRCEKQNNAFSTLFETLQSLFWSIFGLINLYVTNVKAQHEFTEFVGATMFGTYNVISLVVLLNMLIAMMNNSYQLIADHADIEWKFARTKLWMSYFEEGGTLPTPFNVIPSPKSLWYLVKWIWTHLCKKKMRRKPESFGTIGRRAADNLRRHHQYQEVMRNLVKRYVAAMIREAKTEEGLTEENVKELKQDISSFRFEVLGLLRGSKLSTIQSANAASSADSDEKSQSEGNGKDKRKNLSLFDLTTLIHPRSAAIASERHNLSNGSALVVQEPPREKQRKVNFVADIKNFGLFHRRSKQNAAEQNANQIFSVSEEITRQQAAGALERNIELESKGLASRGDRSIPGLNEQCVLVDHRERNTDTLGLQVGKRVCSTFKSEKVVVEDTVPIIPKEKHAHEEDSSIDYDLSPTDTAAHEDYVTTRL
TRPC4 agonist: activators of mouse TRPC4 channel, primary screen, Fluo4 calcium, HEK293 TRPC4beta/mu-opioid cells. actives 0.49% (n = 310,000). B-score at 10 µM. Short transient receptor potential channel 4 (Mus musculus), Q9QUQ5. Fluo4 calcium fluorescence; active compounds read high;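 active = B-score above 5 SD of library B-scores, and initial fluorescence ratio not above library mean plus 5 SD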;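 note: positive B-score marks a calcium rise read as TRPC4 activation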
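Material: HEK293 stable line with TRPC4beta plus mu-opioid receptor; technique: Fluo4 calcium-sensitive dye fluorescence, kinetic, 1 Hz baseline; timing: Fluo4 dye loading 45 min at room temperature, 110 s recording; controls: assay buffer as low control, maximal DAMGO as high control; read-out: integrated baseline-normalised fluorescence ratio, converted to per-well B score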
TRPC6 act: mouse TRPC6 channel activators, primary screen, cell-based, HEK293, membrane potential dye; Short transient receptor potential channel 6 (Mus musculus), Q61143; HEK293-TRPC6 membrane potential dye fluorescence; active compounds read high; B-score at 10 µM; actives 0.13% (n = 310,000); AID 2550, 2010;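 active = B-score of the integrated fluorescence ratio above library mean plus 3 SD, and starting fluorescence ratio within library mean plus 5 SD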;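 note: higher score means more depolarization so channel activation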
TRPC4 block: inhibitors of mouse TRPC4 channel, primary screen, Fluo4 calcium, HEK293 TRPC4beta/mu-opioid cells; Short transient receptor potential channel 4 (Mus musculus), Q9QUQ5; DAMGO-evoked Fluo4 calcium flux; active compounds read low; actives 0.39% (n = 300,000); B-score at 10 µM;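 active = B-score over 3 SD under the library average, no early fluorescence shift, positive overall ratio signal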
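Material: HEK293 cells with stable TRPC4beta plus mu-opioid receptor expression / Probe or stimulus: DAMGO in two steps, submaximal then maximal / Compound: single concentration per test compound / Technique: kinetic Fluo4 fluorescence imaging of calcium influx / Read-out: per-well B score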
* marks the source's active call; other numbers are inactive results; i = inactive; . = no result shown.

SMILES	TRPC6 inhibitor	TRPC4 PAM	TRPC4 agonist	TRPC6 act	TRPC4 block
CCN(CC)CCSc1nc2ccc(OC)cc2[nH]1	i	i	124*	i	i
COc1ccccc1N1CCN(C(c2cccs2)C(C)NC(=O)c2cccnc2)CC1 (stereo not given)	i	i	i	i	i
CCn1c(=Nc2ccc(N3CCOCC3)cc2)ccc2ccccc21	i	i	i	i	i
O=C(c1ccccc1)c1ccc(C(=O)N2CCCC(C(F)(F)F)C2)cc1 (stereo not given)	i	i	i	i	i
COc1cccc(OCCn2cc(C(C)=O)c3ccccc32)c1	i	i	i	i	i
CCCCCN=C(N)N/N=C/c1c[nH]c2ccc(OC)cc12	i	i	66*	i	i
COc1ccc(-c2cc(C)no2)cc1S(=O)(=O)NCCCN(C)Cc1ccccc1	i	14*	i	i	i
CCOC(=O)c1ccccc1NC(=O)COC(=O)CC1CCCCC1	i	i	i	i	i
O=c1nc(-c2ccccc2)cc(-c2ccccc2)[nH]1	i	i	i	i	i
O=C(c1cccc(S(=O)(=O)N2CCc3ccccc32)c1)N1CCN(c2ccccn2)CC1	i	i	i	16*	i
CCN1CCN(C(=S)Nc2ccsc2C(=O)OC)CC1	i	i	57*	i	i
Cc1ccc(OCC(=O)c2ccc3c(c2)CCCC3)cc1C	i	i	i	i	i
Cn1cnc(S(=O)(=O)Nc2cc(-c3ccc(Cl)cc3)nn2C)c1	i	i	i	i	i
C/C(CC(=O)N(C(C)C)C(C)C)=N\NC(=O)COc1ccc(Cl)cc1Cl	i	i	i	i	-6*
Cc1ccc(S(=O)(=O)N2CCC(C(=O)OCC(=O)N(C)CC(=O)Nc3ccc(F)cc3)CC2)cc1C	i	79*	i	i	i
CC(C)(C)n1cnc2cc(NCc3ccc(Br)cc3)ccc21	i	25*	i	i	i
Cc1csc2ncnc(NCCc3ccccn3)c12	i	i	i	i	i
CCN(CC)c1ccc(/C=N/NC(=O)c2cccc(N3CCCC3=O)c2)cc1	i	i	i	i	i
CCN1CCN(C(=O)Cn2nc(-c3ccc(Cl)cc3)ccc2=O)CC1	i	i	i	i	i
CCn1c(C)nc2cc(C(=O)N/N=C/c3cccc(O)c3O)ccc21	i	77*	i	i	i
CCOC(=O)C1(CCOc2ccccc2)CCN(Cc2ccc3c(c2)OCCO3)CC1	i	i	61*	i	i
Cc1ccc(N(CC(=O)NC2CCCC2)C(=O)CNC(=O)c2cccs2)cc1F	i	i	i	i	-7*
O=C(CCCSc1nc2ccccc2[nH]1)Nc1nnc(-c2ccccc2)o1	i	i	i	i	-6*
CCOC(=O)C1(CC2CCCCO2)CCN(Cc2nc3ccccc3[nH]2)CC1 (stereo not given)	i	i	115*	i	i
N#Cc1ncc(-c2ccc3c(c2)OCCOCCOCCOCCOCCO3)nc1C#N	i	i	i	i	-6*
O=C(CN1C(=O)COc2ccccc21)N1CCN(C2CCCCC2)CC1	i	i	i	i	i
Cn1c(-c2ccc(F)cc2)cnc1NCc1ccc(F)cc1F	i	i	i	i	-6*
COc1ccc(C(c2nnnn2C2CCCC2)N2CCN(c3ccccc3)CC2)cc1 (stereo not given)	i	i	i	i	-6*
